NF-kB expr up – compounds increasing NF-kB expression in human neuronal cells; 1.6% of 190,000 active; AID 1239; NF-kB reporter expression; hits give high values; fold change at 12.5 µM; in the data active = fold change above about 3.3
FLuc inh counter – inhibits firefly luciferase, flagging false hits in luciferase inhibition screens | inhibition, % at 10 µM | ATPLite firefly luciferase biochemical luminescence, 10 min | 1.5% of 200,000 active | P08659;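 active = inhibition above about 50% when tested at 10 µM, limit read from the data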
STAT1 activator – increases IFN-gamma driven STAT1 reporter signal | NIH 3T3 STAT1-luciferase reporter, luminescence; 100% = IFN-gamma alone, no compound | activation (% of control), % at 5.5 µM | 2.6% of 200,000 active | AID 932;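 active = activation above the screen-wide mean activation plus 3 SD, cut at about 130% in these data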;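 also: raw ratio to IFN-gamma control signal so 100% means no change and 0% no light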
Pf gamet viab – kills late stage P. falciparum gametocytes | inhibition, % at 10.9 µM | 0.065% of 150,000 active | P. falciparum stage V gametocytes, ATP luminescence, 24 h;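 active = inhibition above the mean plus 3 SD of compounds within the control limits, set per campaign, cut at about 38% in these data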;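 also: 0% = DMSO wells and 100% = medium only without gametocytes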
FLuc stim CS – affects firefly luciferase, flagging false hits in luciferase stimulation screens. activation factor at 10 µM. AID 1027. P08659. 200,000 tested, under 10 active. ATPlite luciferase biochemical, luminescence, 10 min; 0 = ATP-free wells, 1 = DMSO control;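 active = luciferase activation factor, scaled between plate controls, of at least 2 with compound at 10 µM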
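Material: luciferase plus luciferin reagent, cell-free. Medium: PBS buffer for ATP. Also added: ATP substrate, dispensed from a 10.24 µM working solution in PBS. Doses: test compounds dosed from 2 mM stocks in 100% DMSO. Incubation: 10 min post-reagent at room temperature. Technique: light output (luminescence). Read-out basis: luminescence gain marking luciferase activators.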
APP 5'UTR act – activates APP 5'UTR luciferase reporter | SH-SY5Y APP 5'UTR luciferase reporter, luminescence; zero percent = DMSO vehicle wells | activation, % at 2 µM | 1% of 190,000 active;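 active = activation above a set limit, based on mean plus 3 SD of controls, cut at about 140% in these data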
Starred values were filed as active, the others as inactive; / = not tested or not shown. Hits are enriched below; roughly 3.5% of the tested compounds scored in any of these assays.

SMILES	NF-kB expr up	FLuc inh counter	STAT1 activator	Pf gamet viab	FLuc stim CS	APP 5'UTR act
C=CCn1c(SCC(=O)Nc2ccc(-c3nc4ccc(C)cc4s3)cc2)nnc1-c1ccncc1	1.47	-2.9	130.2*	/	1	160.5*
Cc1nn(-c2ccccc2)c(Cl)c1/C=N/Nc1ccc(Cl)c(C(=O)O)c1	10.1*	86.7*	62.5	/	0.1	73.5
CC(C)(C)n1cnc2cc(NC(=O)c3ccc(Cl)cc3)ccc21	/	/	/	-23.1	/	/
Nc1nc(NC(=O)c2ccccc2)nn1-c1ccccc1	1.46	6.9	112.5	57.7*	0.9	-0.6
O=C(Nc1cccc([N+](=O)[O-])c1)C(=O)N1CCCCC1	2.39	-0.7	132.5*	0.8	1	69.1
O=C(Nc1nc2ccccc2[nH]1)c1ccc(Br)o1	3.63*	73.4*	144.1*	1.1	0.3	91.2
CC(C)COc1ccc(-c2nnc(-c3ccncc3)o2)cc1	2.82	6.6	136.0*	-6.3	0.9	33.8
Cc1nn(C)c(C)c1/C=C/C(=O)c1cccs1	2.22	/	114.7	3.2	/	13.1
COc1ccc(OCC(=O)N/N=C(\C)c2cc3ccccc3o2)cc1	1.7	81.4*	104.8	22.4	0.2	-3.3
COc1cccc(-c2ccc(SCc3ccccn3)nn2)c1	3.16	45.8	126.1	-8.1	0.5	80.7
CCOc1ccc(N/C=C\C(=O)c2ccc3c(c2)OCO3)cc1	2.26	/	130.9*	-24.7	/	-7.8
CNC(=O)C(=O)N/N=C/c1cccnc1	/	/	/	-2.3	/	/
O=S(=O)(c1ccc2ccccc2c1)N1CCN(S(=O)(=O)c2c(F)cccc2F)CC1	/	/	/	2.6	/	/
CCCCN1C(=O)/C(=C/C=C2\SCCN2C)SC1=S	3.04	11.7	129.8*	3.0	0.9	62.0
COc1ccc(NC(=O)c2cc(C(C)C)on2)cc1OC	1.53	5.0	117.2	/	0.9	25.1
CC(=O)NCc1ccc(C(=O)CCl)s1	4.03*	-4.0	99.0	-6.6	1	6.7
NC(=S)N/N=C1\c2ccccc2-c2c(C(=O)O)cccc21	/	/	/	-5.7	/	/
CCOC(=O)c1cc(-c2ccccc2)sc1NC(=O)C(C)C	0.82	1.0	97.0	4.4	1	23.5
COc1ccc([C@H]2CC(=O)C=C(c3ccc(Cl)c(C(F)(F)F)c3)C2)cc1OC	/	/	/	-8.2	/	/
CCOc1ccc2[nH]c(=O)c(CN(CCOC)C(=O)N3CCOCC3)cc2c1	0.89	-6.5	101.5	/	1.1	11.2
CC(C)C(NS(=O)(=O)c1ccc2c(c1)oc(=O)n2C)C(=O)N1CCN(Cc2ccccc2)CC1 (centres undefined)	1.38	-3.0	101.4	/	1	-10.5
O=C(CCC1CCCCC1)Nc1ccccc1O	6.38*	8.6	96.9	0.1	0.9	61.0
O=C(c1ccccc1)c1ncc(C(F)(F)F)cc1Cl	0.98	-2.7	101.4	0.7	1	1.5
Oc1ccccc1-c1csc(-c2ccccc2)n1	1.18	33.7	131.1*	/	0.7	115.5
Cc1ccc(C(=O)O/N=C2\CCCc3ccccc32)cc1	1.6	93.5*	134.7*	-26.4	0.1	-4.2
SMILES	NF-kB expr up	FLuc inh counter	STAT1 activator	Pf gamet viab	FLuc stim CS	APP 5'UTR act
COc1cccc(NC(=O)CSc2nc3c(oc4ccccc43)c(=O)[nH]2)c1	1.06	59.5*	103.0	10.7	0.4	-5.5
O=C(O)/C=C/C(=O)NCc1csc2ccccc12	/	/	/	9.6	/	/
COc1ccc(C(=O)Nc2nc(N)n(-c3ccccc3)n2)cc1	1.23	22.5	100.1	-14.2	0.8	-3.4
O=C(NCCn1ccc2ccccc21)c1ccc2c(c1)OCO2	5.74*	9.9	139.2*	/	0.9	149.5*
O=C(Oc1ccc(-c2ccccc2)cc1)N1CCCCC1	7*	6.7	130.5*	17.7	0.9	4.8
CNc1nc(-c2ccc3c(c2)CCN3C(=O)c2ccc(F)cc2)cs1	2.02	13.1	127.9	12.5	0.9	47.0
O=C(CSc1cccc[n+]1[O-])c1cc(Cl)ccc1Cl	7.03*	-3.6	108.1	13.2	1	-26.7
CC(C)NC(=O)N(C)C[C@H]1Oc2c(NC(=O)Nc3ccccc3)cccc2C(=O)N([C@H](C)CO)C[C@@H]1C	/	/	/	-10.5	/	/
CC1CCCCN1C(=O)c1cc(-c2ccc(Cl)c(Cl)c2)on1 (centres undefined)	2.12	-1.2	132.7*	1.2	1	68.5

Source: PubChem BioAssay (several laboratories)
